Assay [1] relates to OVCAR-3. Put plainly: Growth inhibitory activity was determined against OVCAR-3 cancer cell line of Ovarian cancer. In kind it is functional. The note with it: Homo sapiens. Put shortly:
(§1)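 NCI 60 human tumour cell line screen run at the National Cancer Institute. Cell growth and viability read with the protein stain sulforhodamine B, which binds basic amino acids of cells left attached after washing. […] MG MID is the mean GI50 calculated over all panels.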

Assay [2] concerns UO-31. As to the kind of experiment: Growth inhibitory activity was determined against UO-31 cancer cell line of renal cancer. In kind it is functional. The note with it: Homo sapiens. Put shortly: as §1
In assay [3] the test system is SN12C. As to the kind of experiment: Growth inhibitory activity was determined against SN12C cancer cell line of renal cancer. In kind it is functional. The note with it: Homo sapiens. An outline of the steps:
as §1

In assay [4] the test system is HT-29. As to the kind of experiment: Growth inhibitory activity was determined against HT-29 cancer cell line colon cancer. In kind it is functional, Homo sapiens. Put shortly:
as §1

In assay [5] the test system is T47D. Put plainly: Growth inhibitory activity was determined against T-47D cancer cell line of Breast cancer. In kind it is functional, Homo sapiens. An outline of the steps: as §1
Assay [6] concerns the target T1, M-phase inducer phosphatase 1 (Homo sapiens, UniProt P30304).
T1 sequence (P30304 whole entry): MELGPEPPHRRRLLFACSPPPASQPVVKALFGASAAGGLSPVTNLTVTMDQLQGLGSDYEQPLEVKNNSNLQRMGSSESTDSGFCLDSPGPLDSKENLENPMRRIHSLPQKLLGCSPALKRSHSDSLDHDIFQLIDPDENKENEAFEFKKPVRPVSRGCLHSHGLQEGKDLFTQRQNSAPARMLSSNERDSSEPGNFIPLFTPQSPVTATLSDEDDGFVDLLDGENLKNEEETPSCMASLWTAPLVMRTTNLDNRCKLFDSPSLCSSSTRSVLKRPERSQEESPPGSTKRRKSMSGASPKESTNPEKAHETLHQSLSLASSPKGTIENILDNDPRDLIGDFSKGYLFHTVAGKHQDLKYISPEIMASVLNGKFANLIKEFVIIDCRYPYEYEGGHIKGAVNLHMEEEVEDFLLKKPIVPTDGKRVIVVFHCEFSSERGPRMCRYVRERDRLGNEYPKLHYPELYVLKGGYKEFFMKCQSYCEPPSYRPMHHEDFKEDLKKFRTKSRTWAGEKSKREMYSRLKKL
As to the kind of experiment: (§2) Inhibitory activity tested against cell division cycle 25A (assay using fluorescein diphosphate (FDP) as substrate). Put shortly:
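Recombinant human GST-Cdc25A fusion protein, each batch calibrated so that FDP was dephosphorylated linearly over 20 min. Fluorescein diphosphate was the substrate. Reactions ran 15 min at 25 °C in the dark and were stopped with sodium orthovanadate. IC50 came from at least two independent runs, each in triplicate.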

Assay [7] deals with U-251. As to the kind of experiment: Growth inhibitory activity was determined against U-251 cancer cell line of CNS cancer. In kind it is functional. The note with it: Homo sapiens. An outline of the steps: as §1
Assay [8] deals with NCI/ADR-RES. As to the kind of experiment: Growth inhibitory activity was determined against NCI/ADR-RES cancer cell line of Breast cancer. In kind it is functional, Homo sapiens. Put shortly: as §1
For assay [9], the system named is COLO 205. As to the kind of experiment: Growth inhibitory activity was determined against COLO 205 cancer cell line colon cancer. In kind it is functional, Homo sapiens. Put shortly:
as §1

The test system of assay [10] is NCI-H23. Put plainly: Growth inhibitory activity was determined against NCI-H23 cancer cell line of non-small cell lung cancer. In kind it is functional, Homo sapiens. An outline of the steps:
as §1

Assay [11] addresses T2, Receptor-type tyrosine-protein phosphatase C (Homo sapiens, UniProt P08575).
T2 sequence (P08575 whole entry): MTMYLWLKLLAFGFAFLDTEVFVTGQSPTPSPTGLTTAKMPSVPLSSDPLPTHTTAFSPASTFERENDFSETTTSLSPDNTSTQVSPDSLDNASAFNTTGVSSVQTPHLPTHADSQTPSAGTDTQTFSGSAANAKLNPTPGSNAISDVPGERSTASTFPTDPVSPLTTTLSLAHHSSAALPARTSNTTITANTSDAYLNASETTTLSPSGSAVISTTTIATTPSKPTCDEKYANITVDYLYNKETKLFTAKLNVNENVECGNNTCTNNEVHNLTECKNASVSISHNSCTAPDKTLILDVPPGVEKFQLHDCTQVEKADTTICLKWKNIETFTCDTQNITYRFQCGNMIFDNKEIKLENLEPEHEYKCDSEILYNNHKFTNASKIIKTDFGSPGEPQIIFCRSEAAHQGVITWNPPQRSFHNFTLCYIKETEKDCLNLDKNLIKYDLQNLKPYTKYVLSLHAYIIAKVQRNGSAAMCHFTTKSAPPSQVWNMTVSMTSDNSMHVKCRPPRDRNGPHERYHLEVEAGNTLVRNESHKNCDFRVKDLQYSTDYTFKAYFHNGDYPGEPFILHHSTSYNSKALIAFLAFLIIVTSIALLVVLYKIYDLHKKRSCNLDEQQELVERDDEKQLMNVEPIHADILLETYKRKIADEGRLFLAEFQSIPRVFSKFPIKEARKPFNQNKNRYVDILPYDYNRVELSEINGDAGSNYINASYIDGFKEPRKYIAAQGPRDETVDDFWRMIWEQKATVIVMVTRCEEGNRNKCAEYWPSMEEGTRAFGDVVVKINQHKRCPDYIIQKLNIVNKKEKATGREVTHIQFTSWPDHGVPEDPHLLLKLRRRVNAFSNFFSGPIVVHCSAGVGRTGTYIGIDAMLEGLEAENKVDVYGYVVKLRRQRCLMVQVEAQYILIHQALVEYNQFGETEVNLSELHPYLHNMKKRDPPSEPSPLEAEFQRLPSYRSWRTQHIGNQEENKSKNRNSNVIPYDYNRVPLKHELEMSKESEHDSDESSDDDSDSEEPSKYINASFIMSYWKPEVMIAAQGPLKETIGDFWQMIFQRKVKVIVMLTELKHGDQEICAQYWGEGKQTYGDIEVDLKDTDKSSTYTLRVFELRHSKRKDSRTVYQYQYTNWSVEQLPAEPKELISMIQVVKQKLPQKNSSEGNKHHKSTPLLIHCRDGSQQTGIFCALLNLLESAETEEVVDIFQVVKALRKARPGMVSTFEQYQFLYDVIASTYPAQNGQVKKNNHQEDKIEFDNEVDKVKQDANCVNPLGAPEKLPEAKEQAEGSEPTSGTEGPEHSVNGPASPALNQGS
Put plainly: Inhibitory activity tested against Human CD45 Phosphatase (assay using p-nitrophenyl phosphate (pNPP) as substrate).

For assay [12], the system named is OVCAR-8. As to the kind of experiment: Growth inhibitory activity was determined against OVCAR-8 cancer cell line of Ovarian cancer. In kind it is functional. The note with it: Homo sapiens. Put shortly:
as §1

The subject of assay [13] is HCC 2998. Put plainly: Growth inhibitory activity was determined against HCC2998 cancer cell line colon cancer. In kind it is functional, Homo sapiens. Put shortly: as §1
Assay [14] concerns 786-0. As to the kind of experiment: Growth inhibitory activity was determined against 786-0 cancer cell line of renal cancer. In kind it is functional. The note with it: Homo sapiens. An outline of the steps:
as §1

Assay [15] has as its system LOX IMVI. As to the kind of experiment: Growth inhibitory activity was determined against LOX IMVI cancer cell line of melanoma. In kind it is functional, Homo sapiens. An outline of the steps: as §1
Assay [16] relates to SF-539. As to the kind of experiment: Growth inhibitory activity was determined against SF-539 cancer cell line of CNS cancer. In kind it is functional. The note with it: Homo sapiens. Put shortly: as §1
Assay [17] has as its target Receptor-type tyrosine-protein phosphatase C, CD45 (Homo sapiens) (UniProt P08575). As to the kind of experiment: Inhibitory activity tested against human CD45 (receptor-type tyrosine-protein phosphatase C).
For assay [18], the system named is BT-549 (Homo sapiens). As to the kind of experiment: Growth inhibitory activity was determined against BT-549 cancer cell line of Breast cancer.
Assay [19] concerns PC-3. As to the kind of experiment: Growth inhibitory activity PC-3 cancer cell line of Prostate cancer. In kind it is functional. The note with it: Homo sapiens. Put shortly: as §1
For assay [20], the system named is A549. Put plainly: Growth inhibitory activity was determined against A549/ATCC cancer cell line of non-small cell lung cancer. In kind it is functional, Homo sapiens. An outline of the steps:
as §1

The subject of assay [21] is SK-MEL-5. Put plainly: Growth inhibitory activity was determined against SK-MEL-5 cancer cell line of melanoma. In kind it is functional, Homo sapiens. An outline of the steps:
as §1

Assay [22] deals with OVCAR-3. As to the kind of experiment: Inhibition of Ovarian cancer in OVCAR-3 cancer cell lines. In kind it is functional. The note with it: Homo sapiens.
Assay [23] concerns T47D. As to the kind of experiment: Inhibition of Breast cancer in T-47D cancer cell lines. The note with it: Homo sapiens. In kind it is functional.
In assay [24] the target is T3, M-phase inducer phosphatase 1 (Homo sapiens) (UniProt P30304).
T3 sequence (whole entry): T1 sequence (P30304 whole entry)
The assay is described as §2. Put shortly: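 Recombinant human GST-Cdc25A fusion protein, each batch calibrated so that FDP was dephosphorylated linearly over 20 min. Fluorescein diphosphate was the substrate. Reactions ran 15 min at 25 °C in the dark and were stopped with sodium orthovanadate. Fluorescein monophosphate was read at 485 nm excitation and 530 nm emission. IC50 came from at least two independent runs, each in triplicate.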

Assay [25] relates to BT-549 (Homo sapiens). As to the kind of experiment: Inhibition of Breast cancer in BT-549 cancer cell lines.
Assay [26] has as its target Receptor-type tyrosine-protein phosphatase C, CD45 (Homo sapiens) (UniProt P08575). As to the kind of experiment: Inhibitory activity tested against human CD45 receptor-type tyrosine-protein phosphatase C.
The test system of assay [27] is NCI/ADR-RES. Put plainly: Inhibition of Breast cancer in NCI/ADR-RES cancer cell lines. In kind it is functional. The note with it: Homo sapiens.
The test system of assay [28] is 786-0. As to the kind of experiment: Inhibition of Renal cancer in 786-0 cancer cell lines. The note with it: Homo sapiens. In kind it is functional.
Assay [29] relates to UO-31. As to the kind of experiment: Inhibition of Renal cancer in UO-31 cancer cell lines. In kind it is functional. The note with it: Homo sapiens.
The subject of assay [30] is SN12C. As to the kind of experiment: Inhibition of Renal cancer in SN12C cancer cell lines. In kind it is functional. The note with it: Homo sapiens.
The test system of assay [31] is PC-3. Put plainly: Inhibition of Prostate cancer in PC-3 cancer cell lines. In kind it is functional. The note with it: Homo sapiens.
The subject of assay [32] is HT-29. Put plainly: Inhibition of colon cancer in HT-29 cancer cell lines. In kind it is functional. The note with it: Homo sapiens. Put shortly: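 Soft agar clonogenic assay of anchorage-independent growth, using HT-29 colon and A549 lung adenocarcinoma cells. The value is the compound concentration that cut colony number to 50% of control.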
The test system of assay [33] is NCI-H522. Put plainly: Growth inhibitory activity was determined against NCI-H522 cancer cell line of non-small cell lung cancer. The note with it: Homo sapiens. In kind it is functional. Put shortly:
as §1

Assay [34] concerns SF-268. Put plainly: Growth inhibitory activity was determined against SF-268 cancer cell line of CNS cancer. In kind it is functional. The note with it: Homo sapiens. Put shortly: as §1
The target in assay [35] is T3, M-phase inducer phosphatase 1 (Homo sapiens). As to the kind of experiment: Inhibitory activity tested against cell division cycle 25A (assay using p-nitro phenyl phosphate (pNPP) as substrate).
Assay [36] deals with OVCAR-8. Put plainly: Inhibition of Ovarian cancer in OVCAR-8 cancer cell lines. In kind it is functional. The note with it: Homo sapiens.

The record followed here is ChEMBL document CHEMBL1134845, “Syntheses and biological activities of a novel group of steroidal derived inhibitors for human Cdc25A protein phosphatase” (J Med Chem, 2001).

The structures appear in SMILES notation.

As usually defined, the GI50 is the concentration giving 50% growth inhibition. Higher therefore signals lower sensitivity of the cells. For orientation: IC50 means the midpoint of a concentration-inhibition curve.

Consider `CC(C)CCCC(C)[C@H]1CC[C@H]2[C@H](CC(=O)O)[C@@H](C(C)CCCCC#N)CC[C@]12C` (stereo in doubt; 22), for which the GI50 in assay [1] came out at 5.19 µM; in assay [2] it was 8.74 µM; in [3], 6.46 µM; in [4], 5.18 µM; in assay [5], 9.27 µM; in [7], 4.35 µM. Moreover, the GI50 in assay [8] was found to be 8.2 µM; in assay [9], 5.55 µM; in [10], 5.85 µM; in assay [12], 8.02 µM; in assay [13], 4.77 µM; in assay [14] it was 7.18 µM. The GI50 was determined as 4.69 µM in assay [15]; 5.01 µM in assay [16]; 6.2 µM in assay [18]; 6.88 µM in assay [19]; 4.35 µM in assay [20]; 7.71 µM in assay [21]. Besides, the IC50 was 1.9 µM in assay [6], 8.6 µM in [11] and 8.6 µM in [17].

As to `C/C(=C\CCCC#N)[C@H]1CC[C@]2(C)[C@@H]([C@H](C)CCCC(C)C)CC[C@H]2[C@@H]1CC(=O)O`, the GI50 in assay [22] came out at 6.77 µM; in [23], 8.22 µM; in assay [7] it was 5.53 µM; in assay [25], 5.75 µM; in assay [9] (Homo sapiens, COLO 205) it was 5.92 µM; in assay [27], 6.44 µM. The GI50 came out at 8.69 µM in assay [28]; 9.55 µM in assay [29]; 7.4 µM in assay [10] (Homo sapiens, NCI-H23); 7.73 µM in assay [30]; 4.31 µM in assay [13] (Homo sapiens, HCC 2998); 6.34 µM in [31]. Also, the GI50 in assay [32] is 6.49 µM; in [15] (Homo sapiens, LOX IMVI), 5.91 µM; in [33], 17.3 µM; in assay [16], 10.5 µM; in assay [34], 16.6 µM; in [36], 5.53 µM. For the same molecule, the GI50 in [20] (Homo sapiens, A549) was found to be 7.33 µM; in assay [21] (Homo sapiens, SK-MEL-5), 8.83 µM. The IC50 in [24] worked out at 2.5 µM; in assay [26] it was 13.2 µM; in assay [35] it was 9.3 µM.
